# ERa SRC1 inh: blocks coactivator binding to human estrogen receptor alpha. hit rate 1.7% among 86,000. inhibition, % at 25.6 µM. TR-FRET ER-alpha LBD / SRC-1 peptide, estradiol-bound. P03372; in the data active means inhibition above about 50%;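 further: 0% = receptor plus peptide control and 100% = peptide only without receptor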
# Target sequence (P03372 whole entry, looked up, the tested form may be a part): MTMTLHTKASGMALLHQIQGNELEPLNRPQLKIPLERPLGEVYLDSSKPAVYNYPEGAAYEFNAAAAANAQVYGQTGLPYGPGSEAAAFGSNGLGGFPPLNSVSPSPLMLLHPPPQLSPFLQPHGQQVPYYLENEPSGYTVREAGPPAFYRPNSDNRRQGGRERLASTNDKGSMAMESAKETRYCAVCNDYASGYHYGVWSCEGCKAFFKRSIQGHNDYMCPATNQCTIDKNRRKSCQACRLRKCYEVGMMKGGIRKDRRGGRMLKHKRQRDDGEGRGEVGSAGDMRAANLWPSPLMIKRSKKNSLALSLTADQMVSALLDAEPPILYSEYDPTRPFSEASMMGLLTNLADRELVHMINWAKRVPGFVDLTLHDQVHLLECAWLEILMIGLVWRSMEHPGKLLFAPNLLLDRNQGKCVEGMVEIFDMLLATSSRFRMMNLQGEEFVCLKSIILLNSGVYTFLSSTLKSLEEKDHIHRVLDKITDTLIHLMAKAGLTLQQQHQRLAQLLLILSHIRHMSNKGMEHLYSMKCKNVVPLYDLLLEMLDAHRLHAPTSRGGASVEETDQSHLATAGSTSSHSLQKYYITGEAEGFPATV
# ERa SRC1 pot: enhances coactivator binding to human estrogen receptor alpha; P03372; TR-FRET ERalpha-LBD/SRC-Cy5 coactivator binding, 2 h; 100 = basal binding, no effect; coactivator binding (% of control), % at 25.6 µM; hit rate 1.3% among 86,000; AID 639; in the data active means activity above about 200%;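 further: binding measured in presence of low estradiol as agonist stimulus; 0% = peptide alone without receptor and 100% = receptor with peptide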
# sEH inhibitor: soluble epoxide hydrolase (human) inhibition | recombinant human sEH enzymatic activity assay | inhibition, % at 2 µM | P34913 | hit rate 0.34% among 91,000; in the data active means inhibition above about 80%
# Rev-RRE block: HIV Rev-RRE protein-RNA interaction inhibition; P05866; Rev peptide-RRE RNA binding, FRET; inhibition, % at 8 µM; hit rate 0.79% among 97,000; AID 704;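 active means inhibition above the screen-wide mean plus 3 SD, cut at about 35% in these data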;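 further: 0% = median DMSO wells and 100% = median Neomycin B control wells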
#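 Test system – labelled RRE RNA duplex and labelled Rev peptide · Reagent – labelled Rev peptide · Doses – one concentration, 8 µM nominal · Incubation – 5 + 15 min at 25 °C · Signal – FRET fluorescence readout · Read-out basis – % inhibition of FRET ratio versus controls · Control set – DMSO wells as 0% and neomycin B wells as 100% inhibition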
# ERb SRC1 inh: blocks coactivator binding to human estrogen receptor beta | Q92731 | TR-FRET ER-beta LBD / SRC1-Cy5 peptide binding; receptor agonist-loaded with 1 µM estradiol | inhibition, % at 25.6 µM | hit rate 1.3% among 86,000 | AID 633;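 active means compounds whose percent inhibition of the receptor-coactivator binding signal exceeds about 50% in the single-dose screen, limit read from the data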;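 further: 0% = receptor plus peptide wells without compound and 100% = peptide-only wells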
# sEH act: increases human soluble epoxide hydrolase activity; hit rate 0.04% among 91,000; purified human sEH enzymatic activity, activator screen; activation, % at 2 µM; AID 717; in the data active means activation above about 37%
# * marks the source's active call; other numbers are inactive results; . = no result given; [ ] = dose if it differs, or a comment. Rows were chosen to be rich in hits. Some 3.5% of all compounds tested hit in one or more screens of this group.
SMILES,ERa SRC1 inh,ERa SRC1 pot,sEH inhibitor,Rev-RRE block,ERb SRC1 inh,sEH act
CCOC(=O)CSc1nc2ccccc2c(=O)n1CC1CCC(C(=O)NCc2ccco2)CC1 (configuration not stated),29,104,82*,5,1,-82
COC(=O)c1ccc(NC(=O)CN2C(=O)CSC2=O)cc1,1,319*[fluorescence artefact?],-6,-1,8,3
O=C(CSc1nc2ccccc2c(=O)n1CCCC(=O)N1CCCC1)NCc1ccco1,-1,109,5,-1,5,-7
CCN(CC)CCOC(=O)c1c(C)oc2ccc(O)cc12,-4,106,0,-2,6,-4
CC(C)Nc1oc(Cc2cccc3ccccc23)nc1C#N,-6,103,5,12,-3,-4
Cc1[nH]nc(SCC(=O)N2CCCCC2)c1[N+](=O)[O-],-7,691*[fluorescence artefact?],-4,5,-4,2
CCCNC(=O)c1ccc(-c2nc3ccccc3s2)s1,54*,73,0,12,62*,3
O=C(CN(c1ccc(F)cc1)S(=O)(=O)c1ccc2c(c1)OCCO2)N1CCOCC1,8,103,.,.,-2,.
N#CCCCSc1nnnn1-c1cccc(Cl)c1,-4,107,1,6,-2,-1
O=C1c2cccc3c([N+](=O)[O-])ccc(c23)C(=O)N1c1ccccn1,.,.,-11,17,.,12
COc1ccc2c(c1)c(=O)oc1cc(OCC(=O)N3CCCC(C)C3)ccc12 (configuration not stated),36,132,-7,2,48,5
O=C(CN1CCOc2ccccc21)NC1CCCCCCC1,-6,106,86*,6,-6,-87
COc1ccc(-c2csc(N(CCc3ccc(OC)c(OC)c3)C(=O)COc3ccccc3)n2)cc1,.,.,-11,5,.,15
CSc1ccc(Cl)c(C(=O)OCC(=O)NCc2ccco2)c1,52*[fluorescence artefact?],142,4,4,47,-6
Cc1cc(SCC(=O)NC(=O)NCc2ccco2)nc2c(C)cccc12,65*,60,.,.,50,.
COc1ccc(CN(Cc2ccccn2)S(=O)(=O)c2ccc(-n3cnnn3)c(OC)c2)cc1,-1,118,-4,3,-6,3
COc1cccc(-c2nnc(NC(=O)Cc3cccs3)s2)c1,63*,129,0,6,50,2
CC(Cc1cccs1)NC(=O)Nc1ccc(F)cc1 (configuration not stated),-5,108,64,9,-12,-65
O=C(N/N=C/c1cccc(Oc2ccc([N+](=O)[O-])cc2[N+](=O)[O-])c1)c1cncc(Br)c1,96*,23,17,4,39,-17
COc1ccc(OC)c(C2/C(=C(/O)c3ccc(C)cc3)C(=O)C(=O)N2Cc2ccco2)c1 (configuration not stated),96*[fluorescence artefact?],85,.,.,9,.
CCn1cc(C(=O)N2CCn3c(nc4ccccc43)C2)c(=O)c2ccc(C)nc21,-2,101,-6,2,0,5
COc1ccccc1CN1C(=O)c2ccncc2C1=O,-19,98,-3,2,71*[fluorescence artefact?],3
O=C(CCCCCn1c(SCc2ccncc2)nc2ccccc2c1=O)NCc1ccco1,57*[fluorescence artefact?],108,20,6,44,-21
CC(=O)c1ccc(N2CCN(C(=S)Nc3ccccc3)CC2)cc1,.,.,6,6,.,-3
CCN1CCc2c(sc(N)c2C#N)C1,65*[fluorescence artefact?],26,4,69*,77*[fluorescence artefact?],0
SMILES,ERa SRC1 inh,ERa SRC1 pot,sEH inhibitor,Rev-RRE block,ERb SRC1 inh,sEH act
COC(=O)c1ccc(OC(=O)c2ccc(OCc3c(C)noc3C)c(OC)c2)cc1,51*[fluorescence artefact?],280*[fluorescence artefact?],.,.,49,.
CC(C)=CC(=O)OCC(=O)Nc1ncc(Cl)c(C)c1Cl,28,37,.,5,31,.
CCOC(=O)c1cc2c(C)nn(-c3ccccc3)c2s1,-1,117,5,13,-2,-5
Cc1cc2cc(C)c3nnc(SCC(=O)NCc4ccco4)n3c2cc1C,-1,81,12,-4,16,-11
COc1ccc(-n2ncc3c(=O)n(CC(=O)OCc4ccccc4)cnc32)cc1,4,112,12,4,2,-14
COc1ccc(C(=O)OCc2cc3cccc(C)c3[nH]c2=O)cc1,21,217*[fluorescence artefact?],1,6,32,-4
Cc1ccc(NC(=O)CN2C(=O)C(C)Oc3ccccc32)nc1 (configuration not stated),-2,91,1,-4,5,-2
CC1(C)Cc2ccccc2C(NNC(=O)c2ccccn2)=N1,-6,98,8,-2,-10,-5
Cc1nn(Cc2ccccc2)c(C)c1NC(=O)CSc1nc(-c2ccccc2)nc2c1cnn2-c1ccccc1,72*[fluorescence artefact?],150,-10,9,37,12
COc1ccc(NC(=O)c2cc(=O)c3ccccc3o2)cn1,5,109,-14,10,0,14
CCC(CC)C(=O)Nc1cc(C)c2c(=O)oc3ccccc3c2n1,7,98,8,.,8,-4
O=C1c2ccsc2SCCN1Cc1ccc(Cl)cc1,16,76,6,-3,56*[fluorescence artefact?],-7
Cc1cc(C)n(-c2nc3ccccc3c(=O)n2OCCOc2ccccc2)n1,7,33,-11,7,56*[fluorescence artefact?],9
Cc1cccc(OCCCC(=O)Nc2ccccc2C(F)(F)F)c1,.,.,15,6,.,-13
CCC(CC)NC(=O)COC(=O)c1ccc(OCC(=O)Nc2ccccc2OC)c(OC)c1,.,.,83*,12,.,-83
Cc1c(Cl)cccc1NC(=O)c1cccc(OC(F)F)c1,.,.,5,4,.,-4
COc1ccc(S(=O)(=O)N(C)CC(=O)N2CCCCC2)cc1Cl,-23,118,4,-4,-14,-6
O=C(O)C1CCCCC1C(=O)Nc1ccccc1F (configuration not stated),-7,109,-1,9,-5,0
CC(C)CC(=O)c1c[nH]c(C(=O)NCc2cccs2)c1,-5,106,10,0,-4,-7
CNc1ccc(Br)cc(C(=O)/C=C/c2ccc3c(c2)OCO3)c1=O,.,.,-3,48*,.,0
CCCCNC(=O)c1c(N)n(/N=C/c2ccccn2)c2nc3ccccc3nc12,.,.,-22,6,.,21
COc1ccc(C2NC3=C(CCCC3)C(C#N)(C#N)C2(C#N)C#N)cc1 (configuration not stated),18,85,-14,46*,25,13
Cc1nc(SCC(=O)Nc2ccc3c(c2)OCCO3)c2oc3ccccc3c2n1,79*[fluorescence artefact?],732*[fluorescence artefact?],30,-5,40,-31

# Assay outcomes as filed in PubChem BioAssay.
